Compound activity: PubChem BioAssay, several laboratories
Rows were chosen to be rich in hits. Some 1.4% of all compounds tested hit in one or more screens of this group.
hK5 inh: inhibitors of human kallikrein 5; 210,000 compounds, 0.59% hits; Q9Y337; inhibition, % at 5 µM; recombinant hK5, fluorogenic AMC substrate cleavage; AID 873;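 active = inhibition of 40% or more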;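 note: 0% = enzyme controls without compound and 100% = no-enzyme blanks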
Fh CTSL1 inh: cathepsin L1 inhibition, PFM18AAP counter-screen; recombinant F. hepatica cathepsin L1, Z-Leu-Arg-MCA fluorescence; inhibition, % at 5.96 µM; 300,000 compounds, 0.49% hits;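 active = inhibition above the mean of all tested compounds plus 3 SD, set per screening campaign, cut at about 17% in these data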;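 note: 0% = plate median of test compound wells and 100% = 1 µM Z-Phe-Ala-diazomethylketone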
Rce1 inhib: yeast Ras-converting enzyme inhibition; Q03530; yeast membranes, quenched prenylated peptide cleavage fluorescence; calls only; 290,000 compounds, 0.27% hits; AID 2563;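 active = fall in fluorescence gain of 50% or more versus controls, with final raw signal at or below 3038400; inconclusive = same 50% fall but final raw signal above 3038400; inactive = fall in fluorescence gain under 50%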;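 note: plate controls were neutral control wells for no effect and wells lacking membranes for full effect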
FXIIa inh: blocks human coagulation factor XIIa protease activity; purified FXIIa, Boc-QGR-AMC fluorogenic substrate, 2 h; 220,000 compounds, 0.3% hits; inhibition, % at 5 µM; P00748; in the data active = inhibition above about 40%;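 note: 0% = enzyme with no compound and 100% = blank without enzyme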
Target sequence (P00748 20-372 limits assumed): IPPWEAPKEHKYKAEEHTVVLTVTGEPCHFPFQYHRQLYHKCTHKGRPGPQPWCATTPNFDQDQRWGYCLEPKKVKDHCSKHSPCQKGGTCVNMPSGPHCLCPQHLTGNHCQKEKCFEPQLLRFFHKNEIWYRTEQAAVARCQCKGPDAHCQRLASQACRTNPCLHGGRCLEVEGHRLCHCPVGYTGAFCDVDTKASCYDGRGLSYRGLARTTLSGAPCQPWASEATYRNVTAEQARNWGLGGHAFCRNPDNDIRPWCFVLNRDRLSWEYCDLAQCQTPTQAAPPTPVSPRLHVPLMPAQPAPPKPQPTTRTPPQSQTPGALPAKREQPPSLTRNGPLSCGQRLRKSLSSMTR
Target sequence (P00748 373-615 limits assumed): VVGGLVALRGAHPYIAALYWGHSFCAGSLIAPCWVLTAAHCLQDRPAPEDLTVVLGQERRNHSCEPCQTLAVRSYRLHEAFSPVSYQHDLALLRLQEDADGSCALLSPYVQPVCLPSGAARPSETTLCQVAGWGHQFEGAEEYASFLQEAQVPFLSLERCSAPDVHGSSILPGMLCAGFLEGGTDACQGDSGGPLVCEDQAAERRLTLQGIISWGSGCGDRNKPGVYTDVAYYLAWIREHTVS
FXIa inh: factor XIa (human) inhibition; purified FXIa, Boc-Glu-Ala-Arg-AMC fluorogenic substrate; inhibition, % at 5 µM; AID 798; 220,000 compounds, 0.14% hits;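 active = inhibition of at least 40%; inactive = inhibition below 40%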;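 note: fluorescence of freed AMC excited at 355 nm; 0% = enzyme without compound and 100% = no enzyme blank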
Thrombin inh: inhibitors of human thrombin | P00734 | inhibition, % at 5 µM | AID 1046 | alpha-thrombin, Boc-VPR-AMC fluorogenic substrate cleavage | 220,000 compounds, 0.26% hits;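 active = inhibition at or above 40%; inactive = inhibition below 40%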;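 note: 0% = enzyme with no compound and 100% = wells without enzyme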
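Material: human alpha-thrombin protein. Incubation: reaction at ambient temperature. Technique: fluorescence of released AMC, ex 355 nm, em 460 nm. Control set: no-compound enzyme wells and no-enzyme blanks. Also added: Boc-VPR-AMC substrate, 15 µM final. Buffer or medium: pH 7.5 Tris (50 mM) with NaCl 150 mM, Tween 20 0.05%.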
An asterisk follows results filed as active; i = inactive; u = inconclusive; x = no result given; + = active, no number.

SMILES | hK5 inh | Fh CTSL1 inh | Rce1 inhib | FXIIa inh | FXIa inh | Thrombin inh
COc1ccc(-c2nc(/C=C3\C(C)=Nc4ccccc43)c(O)o2)cc1 | 6 | 13 | i | 7 | 1 | 0
COCCCNC1=C(Cl)C(=O)c2ccccc2C1=O | -3 | 4 | i | -1 | -4 | -6
COc1ccc(NC(=O)COC(=O)C(CC(C)C)N2C(=O)C3CC=CCC3C2=O)cc1Cl (stereo unspecified) | -17 | 52* | i | 5 | 3 | -4
O=C(CCCCCN1C(=O)[C@@H]2Cc3ccccc3CN2C1=O)Nc1ccccc1Cl | x | 6 | i | x | x | x
NC(N)=NC(=O)c1nc(Cl)c(N2CCCCCC2)nc1N | x | 1 | x | x | x | x
N#Cc1c(/N=C/c2ccco2)sc2c1CCC2 | 19 | 3 | i | 9 | 13 | 104*
O=C(O)/C=C/C(=O)N1N=C(c2ccco2)CC1c1ccco1 (stereo unspecified) | x | 35* | i | x | x | x
C/C(=N\NC(=O)c1cccc(N/N=C(\C)c2ccncc2)c1)c1ccncc1 | 9 | 0 | i | 10 | 1 | -4
CC(=O)N1CCN(c2ccc(Nc3ncnc4c3oc3ccccc34)cc2)CC1 | 5 | 1 | i | 7 | -2 | 0
CCOc1ccc(N(CC(=O)Nc2ccc3c(c2)OCCO3)S(=O)(=O)c2c(C)noc2C)cc1 | 30 | 0 | i | 41* | 19 | 21
COc1cc(C(=O)OC2CCOC2=O)cc(Cl)c1OC (stereo unspecified) | x | 1 | i | x | x | x
CC1(C)CC(=O)C2=C(C1)c1c(ccc3ccccc13)NC2c1ccc(Br)o1 (stereo unspecified) | -46 | 57* | i | -16 | 3 | -4
COC(=O)CN(C)C(=O)CC1C(=O)NCCN1CC(C)(C)C (stereo unspecified) | -3 | 4 | i | 5 | -2 | -2
O=C(c1ccc(Cl)c(S(=O)(=O)N2CCCC2)c1)N1CCN(c2ccccc2)CC1 | -4 | 35* | i | 9 | 1 | 6
CC1(C)CC(=O)C(N=Nc2ccc(Br)cc2)=C(O)C1 | 25 | 4 | i | 75* | 26 | 19
CS(=O)(=O)CCSc1ncccc1C(=O)NCc1cccs1 | -1 | -4 | i | 8 | 2 | -5
CC1CN(c2nnnn2-c2ccccc2)CC(C)O1 (stereo unspecified) | 67* | 1 | i | 17 | -3 | 24
CC(=O)NC(CC(=O)N(C)C1CCCCC1)c1ccccc1 (stereo unspecified) | x | 1 | i | x | x | x
Cc1ccc(-c2c[n+](CC(=O)Nc3nc(-c4ccc(F)cc4)cs3)c3n2CCC3)cc1 | 49* | -4 | i | 27 | 6 | 21
Cn1c(SCC(=O)NNC(=S)Nc2ccccc2)nnc1-c1ccncc1 | -4 | -8 | i | 8 | -1 | 50*
COc1ccc(NS(=O)(=O)c2cccc(C(=O)N(C)CC(=O)Nc3ccc(C)cc3)c2)cc1 | x | -2 | i | x | x | x
Cc1ccc(C)c(C(=O)NC2CC(C)(C)NC(C)(C)C2)c1 | -3 | -1 | i | -9 | -6 | -11
O=C(CCNC(=O)c1ccc(Br)o1)NC1CCCC1 | 1 | 2 | i | 9 | -2 | -4
Cc1cc(-c2ccc(N=Nc3c(S(=O)(=O)O)cc4cc(S(=O)(=O)O)cc(N)c4c3O)c(C)c2)ccc1N=Nc1c(S(=O)(=O)O)cc2cc(S(=O)(=O)O)cc(N)c2c1O | x | 27* | x | x | x | x
O=C1C2CC=C(Cl)CC2C(=O)N1CCc1ccccc1 (stereo unspecified) | -15 | 44* | i | 9 | -7 | -8
SMILES | hK5 inh | Fh CTSL1 inh | Rce1 inhib | FXIIa inh | FXIa inh | Thrombin inh
COc1ccc(C2C=C(c3ccc(Br)cc3)Nc3nc(N4C(=O)CCC4=O)nn32)cc1 (stereo unspecified) | -85 | 7 | i | 13 | -3 | 53*
Cc1ccc(CCNC(=O)c2cc(S(=O)(=O)N3CCOCC3)cn2C)cc1 | x | 67* | i | x | x | x
COc1ccc(OC)c(C2CC(c3c(-c4ccccc4)c4cc(Cl)ccc4[nH]c3=O)=NN2S(C)(=O)=O)c1 (stereo unspecified) | 42* | -5 | i | 8 | 0 | 3
COCCCNC(=S)NNC(=O)c1csc2ccccc12 | -19 | -3 | i | 6 | 0 | -5
CC(=O)c1cc2c(cc1NC(=O)c1ccco1)OCCO2 | -15 | 38* | i | 4 | -3 | 0
CCOC(=O)c1c(-c2ccc(C)o2)csc1NC(=O)CSc1nnc(C)s1 | 0 | 2 | x | -2 | -5 | -8
CCOc1cc2c3c(c1)C1(C(=O)N3C(C)(C)C=C2C)C(C#N)=C(N)Oc2cc(O)ccc21 (stereo unspecified) | -6 | -1 | i | -2 | -5 | -4
CCCC(C)NC1=NCCCCC1 (stereo unspecified) | 56* | -4 | i | 15 | 10 | 16
CCN1C(=O)CSC1=Nc1ccc(OC)cc1 | x | -2 | i | x | x | x
CC(=O)C1=C(C)NC(C)=C(C(C)=O)C1c1cccs1 | 79* | 0 | i | 2 | 27 | 14
Cc1ccc(C(CC(=O)NCCCN(C)C)c2ccc(OC(C)C)cc2)cc1 (stereo unspecified) | 20 | 1 | i | 63* | 16 | 3
CCC(=O)Nc1cc(C(C)C)c(O)cc1C | 83* | -1 | i | 18 | 6 | 18
Cc1ccccc1Oc1ccccc1N | -42 | 0 | i | 7 | -3 | 4
CCC(C)(C)NC(=O)C(c1ccc(OC)cc1)N(C(=O)CCC(=O)Nc1cc(C)on1)c1ccccc1F (stereo unspecified) | x | 1 | i | x | x | x
CC(=O)n1c(Cl)c(NC(=O)CCl)c2ccccc21 | -6 | 37* | i | 6 | 0 | -1
COc1ccccc1Oc1ccc2c(c1)C(=O)N(c1ccc(Br)c3cccnc13)C2=O | 38 | -1 | i | 19 | 18 | -4
CCN(CC)c1ccc(S(=O)(=O)N2CCOCC2)cc1NC(=O)CSc1nncs1 | x | 2 | i | x | x | x
CC1CC(C)CN(CCC(=O)Nc2ccc(Br)cc2)C1 (stereo unspecified) | x | 18* | i | x | x | x
CC(=O)c1c(C)[nH]c(C(=O)OCc2ccc(Br)cc2)c1C | -7 | -3 | + | 4 | -4 | -6
O=C(CNC(=O)c1ccc2c(=O)n3c(nc2c1)CCC3)Nc1ccc(F)c(F)c1 | x | 4 | i | x | x | x
O=C(Cc1cccs1)Nc1nnc(-c2ccc(F)cc2)s1 | -4 | 4 | x | 6 | 0 | -1
Cc1ccc(NC(=O)C2=C(C(=O)O)CCCC2)cc1Br | x | 7 | i | x | x | x
COc1ccc(-c2coc3cc(O)ccc3c2=O)cc1OC | 43* | 1 | i | 26 | 2 | 7
CC(C)CC(=O)Nc1ccc(C(=O)Cn2nc(C(=O)O)c3ccccc3c2=O)cc1 | -8 | 2 | i | -2 | -3 | -3
O=C(CSc1cccc(C(F)(F)F)c1)NCc1ccccc1 | -7 | 2 | i | 6 | 11 | -5
CC(C)C(NS(=O)(=O)c1ccccc1)C(=O)OCc1cc([N+](=O)[O-])cc2c1OCOC2 (stereo unspecified) | 39 | -3 | i | 7 | 11 | 48*
Cc1cccc2cc(C#N)c(NCCCNS(=O)(=O)c3ccc(Cl)cc3)nc12 | 2 | 7 | i | 8 | -3 | 1
COC(=O)c1ccc(N2CCN(C)CC2)c(NC(=O)c2ccc(-c3ccc(Cl)cc3)o2)c1 | x | -2 | i | x | x | x
CN1C(=O)/C(=C/c2cccc(Cl)c2)Sc2ccc(C(=O)N3CCOCC3)cc21 | x | 3 | + | x | x | x
